Converted amounts (≈) assume the structure as drawn.
How the values were obtained:
Type in all cases: functional
Staphylococcus aureus [1] = assay: Antibacterial activity against Staphylococcus aureus SA1199B over-expressing NorA by MTT dye based assay
Outline: (§1)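 Strains grown on nutrient agar for 24 h at 37 °C before testing. Compounds dissolved in DMSO, diluted in MHB to 512 mg/L stock. Two-fold serial broth microdilution in MHB, final 128 to 0.25 mg/L in the initial evaluation. Final DMSO 1.56% to 0.0031% v/v. Inoculum 5×10^5 cfu/mL, 37 °C incubation, duplicates. MTT added for 20 min. MIC is the lowest concentration with no colour change.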

Staphylococcus aureus [2] = assay: Antibacterial activity against methicillin-resistant Staphylococcus aureus isolate XU212 harboring TetK tetracycline efflux pump by MTT dye based assay; outline: as §1
Staphylococcus aureus [3] = assay: Antibacterial activity against Staphylococcus aureus ATCC 25923 by MTT dye based assay; outline: as §1
Staphylococcus aureus [4] = assay: Antibacterial activity against Staphylococcus aureus RN4220 harboring MsrA macrolide efflux protein by MTT dye based assay; outline: as §1
Staphylococcus aureus [5] = assay: Antibacterial activity against methicillin-resistant Staphylococcus aureus EMRSA15 by MTT dye based assay; outline: as §1
Staphylococcus aureus [6] = assay: Antibacterial activity against methicillin-resistant Staphylococcus aureus EMRSA16 by MTT dye based assay; outline: as §1

Row | SMILES | MIC (Staphylococcus aureus [1]) [µg/mL] | MIC (Staphylococcus aureus [2]) [µg/mL] | MIC (Staphylococcus aureus [3]) [µg/mL] | MIC (Staphylococcus aureus [4]) [µg/mL] | MIC (Staphylococcus aureus [5]) [µg/mL] | MIC (Staphylococcus aureus [6]) [µg/mL]
1 | CC(=O)c1c(O)cc(O)cc1OC/C=C(\C)CCC=C(C)C | 8 (≈ 26.3 µM) | 8 (≈ 26.3 µM) | 16 (≈ 52.6 µM) | 8 (≈ 26.3 µM) | 16 (≈ 52.6 µM) | 4 (≈ 13.1 µM)
2 | CC[C@H](C)C(=O)c1c(O)cc(O)cc1OCc1ccccc1 | 8 (≈ 26.6 µM) | 4 (≈ 13.3 µM) | 4 (≈ 13.3 µM) | 4 to 8 (≈ 13.3 to 26.6 µM) | 8 (≈ 26.6 µM) | 4 (≈ 13.3 µM)
3 | CC(C)=CCC/C(C)=C/COc1cc(O)cc(O)c1C(=O)c1ccccc1 | 1 (≈ 2.73 µM) | 1 (≈ 2.73 µM) | 1 (≈ 2.73 µM) | 1 (≈ 2.73 µM) | 1 (≈ 2.73 µM) | 0.5 (≈ 1.36 µM)
4 | CC[C@H](C)C(=O)c1c(O)cc(O)cc1OC/C=C(\C)CC/C=C(\C)CCC=C(C)C | > 512 | > 512 | > 512 | > 512 | > 512 | > 512
5 | CCCCCCCCCCCCOc1cc(O)cc(O)c1C(=O)[C@@H](C)CC | 16 (≈ 42.3 µM) | 64 (≈ 169 µM) | 128 (≈ 338 µM) | 8 (≈ 21.1 µM) | 16 (≈ 42.3 µM) | 16 (≈ 42.3 µM)
6 | CCCCC(=O)c1c(O)cc(O)cc1OC/C=C(\C)CCC=C(C)C | 1 (≈ 2.89 µM) | 0.5 (≈ 1.44 µM) | 0.5 (≈ 1.44 µM) | 0.5 (≈ 1.44 µM) | 1 (≈ 2.89 µM) | 0.5 (≈ 1.44 µM)
7 | CC[C@H](C)C(=O)c1c(O)cc(O)cc1OCCC(C)C | 2 (≈ 7.13 µM) | 4 (≈ 14.3 µM) | 2 (≈ 7.13 µM) | 2 (≈ 7.13 µM) | 2 to 4 (≈ 7.13 to 14.3 µM) | 2 to 4 (≈ 7.13 to 14.3 µM)
8 | CCCCCCCCOc1cc(O)cc(O)c1C(=O)[C@@H](C)CC | 0.25 to 0.5 (≈ 0.775 to 1.55 µM) | 0.5 (≈ 1.55 µM) | 0.25 to 0.5 (≈ 0.775 to 1.55 µM) | 0.5 (≈ 1.55 µM) | 0.5 (≈ 1.55 µM) | 0.25 (≈ 0.775 µM)
9 | CCCCCCCCCCCCCCCCCC(=O)c1c(O)cc(O)cc1OC/C=C(\C)CCC=C(C)C | > 512 | > 512 | > 512 | > 512 | > 512 | > 512
10 | CCC(=O)c1c(O)cc(O)cc1OC/C=C(\C)CCC=C(C)C | 2 (≈ 6.28 µM) | 1 (≈ 3.14 µM) | 2 (≈ 6.28 µM) | 1 (≈ 3.14 µM) | 2 (≈ 6.28 µM) | 1 (≈ 3.14 µM)
11 | CC[C@H](C)C(=O)c1c(O)cc(O)cc1OCC=C(C)C | 16 (≈ 57.5 µM) | 4 to 8 (≈ 14.4 to 28.7 µM) | 8 (≈ 28.7 µM) | 8 (≈ 28.7 µM) | 16 (≈ 57.5 µM) | 4 (≈ 14.4 µM)
12 | CCCCCCCCCCCCCCCCCCOc1cc(O)cc(O)c1C(=O)[C@@H](C)CC | > 512 | > 512 | > 512 | > 512 | > 512 | > 512
13 | CCCCCCCCCC(=O)c1c(O)cc(O)cc1OC/C=C(\C)CCC=C(C)C | 512 (≈ 1230 µM) | 64 (≈ 154 µM) | 512 (≈ 1230 µM) | 256 (≈ 614 µM) | 512 (≈ 1230 µM) | 64 (≈ 154 µM)
14 | CC[C@H](C)C(=O)c1c(O)cc(O)cc1OCCC(C)CCCC(C)C (some centres not stated) | 0.5 to 1 (≈ 1.43 to 2.85 µM) | 1 (≈ 2.85 µM) | 1 (≈ 2.85 µM) | 0.5 (≈ 1.43 µM) | 0.5 to 1 (≈ 1.43 to 2.85 µM) | 0.25 (≈ 0.713 µM)
15 | CCCCCCCCCCOc1cc(O)cc(O)c1C(=O)[C@@H](C)CC | 2 (≈ 5.71 µM) | 2 to 4 (≈ 5.71 to 11.4 µM) | 1 to 2 (≈ 2.85 to 5.71 µM) | 1 (≈ 2.85 µM) | 0.5 to 1 (≈ 1.43 to 2.85 µM) | 0.25 (≈ 0.713 µM)
16 | CCCC(=O)c1c(O)cc(O)cc1OC/C=C(\C)CCC=C(C)C | 2 (≈ 6.02 µM) | 2 (≈ 6.02 µM) | 2 (≈ 6.02 µM) | 2 (≈ 6.02 µM) | 2 (≈ 6.02 µM) | 1 (≈ 3.01 µM)
17 | CCn1cc(C(=O)O)c(=O)c2cc(F)c(N3CCNCC3)cc21 [NORFLOXACIN] | 32 (≈ 100 µM) | 8 (≈ 25.1 µM) | 0.5 (≈ 1.57 µM) | 0.5 (≈ 1.57 µM) | 0.5 (≈ 1.57 µM) | 256 (≈ 802 µM)
18 | CC[C@H](C)C(=O)c1c(O)cc(O)cc1OC/C=C(\C)CCC=C(C)C [OLYMPICIN A] | 1 (≈ 2.89 µM) | 0.5 (≈ 1.44 µM) | 1 (≈ 2.89 µM) | 1 (≈ 2.89 µM) | 1 (≈ 2.89 µM) | 0.5 (≈ 1.44 µM)
19 | CN[C@H](CC(C)C)C(=O)N[C@H]1C(=O)N[C@@H](CC(N)=O)C(=O)N[C@H]2C(=O)N[C@H]3C(=O)N[C@H](C(=O)N[C@H](C(=O)O)c4cc(O)cc(O)c4-c4cc3ccc4O)[C@H](O)c3ccc(c(Cl)c3)Oc3cc2cc(c3O[C@@H]2O[C@H](CO)[C@@H](O)[C@H](O)[C@H]2O[C@H]2C[C@](C)(N)[C@H](O)[C@H](C)O2)Oc2ccc(cc2Cl)[C@H]1O [VANCOMYCIN] | 0.25 (≈ 0.173 µM) | – | 0.25 (≈ 0.173 µM) | – | 0.25 (≈ 0.173 µM) | 0.25 (≈ 0.173 µM)

— ChEMBL document CHEMBL4152298, “Total synthesis of acylphloroglucinols and their antibacterial activities against clinical isolates of multi-drug resistant (MDR) and methicillin-resistant strains of Staphylococcus aureus” (2018)
